Screening results from PubChem.
KCNK3 block = human KCNK3 channel inhibitors, primary screen, CHO cells, FluxOR thallium flux, B-score. Potassium channel subfamily K member 3 (Homo sapiens), O14649. FluxOR fluorescence; stronger effect = lower value. B-score at 10 µM. 0.84% of 340,000 active;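 active = B-score under library mean minus 4 SD, starting fluorescence ratio at most library mean plus 5 SD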;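 also: more negative B-score means stronger inhibition of thallium flux through KCNK3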
hERG rescue = hERG rescue from dofetilide block, primary screen, cell-based, CHO-hERG, FluxOR thallium flux, dofetilide IC70. Voltage-gated inwardly rectifying potassium channel KCNH2 (Homo sapiens), Q12809. AID 1511, 2009. 0.51% of 310,000 active. activation (rescue from dofetilide block), less the hit threshold, % at 10 µM. dofetilide IC70 present;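 active = activation above the mean of controls blocked by dofetilide plus 5 SD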;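 also: thallium influx through hERG after potassium depolarization seen as dye fluorescence rise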
Kir21 block = inhibitors of mouse Kir2.1 inward-rectifier potassium channel. B-score at 10 µM. 0.85% of 310,000 active. HEK293-Kir2.1, FluxOR thallium flux fluorescence; stronger effect = lower value. Inward rectifier potassium channel 2 (Mus musculus), P35561. AID 1672, 2009;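 active = fluorescence ratio B-score at or below minus 3 SD of library scores, with starting-brightness B-score within 2 SD, cut at about -4.2 in these data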;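 also: channel flux triggered by added potassium and thallium sulfate stimulus; B-score of peak minus minimum fluorescence over baseline after thallium stimulus; more negative B-score means stronger Kir2.1 block with less thallium influx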
KCNK9 block = KCNK9 potassium channel inhibitors, primary screen, HEK293 cells, thallium flux; 1.2% of 310,000 active; B-score at 10 µM; FluxOR thallium flux fluorescence; stronger effect = lower value; Potassium channel subfamily K member 9 (Homo sapiens), Q9NPC2;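 active = ratio B-score over 3 SD below the library mean, with starting fluorescence within 5 SD of its mean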;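 also: negative B-score means less thallium flux so channel inhibition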
KCNQ1 pot = potentiators or activators of KCNQ1 channel, primary screen, cell-based, thallium flux, high-throughput. Potassium voltage-gated channel subfamily KQT member 1 (Homo sapiens), P51787. CHO-K1 KCNQ1, thallium flux FluxOR fluorescence; stronger effect = higher value. B-score at 10 µM. 0.35% of 310,000 active;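 active = fluorescence ratio B-score, a plate-corrected score, at least three library SD, with initial intensity B-score within 5 SD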
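assay system = KCNQ1-transfected CHO-K1 cells | medium = assay buffer with matched DMSO | probe or stimulus = depolarizing K+/Tl+ stimulus, K2SO4 and Tl2SO4 each 12.5 mM in 5x stock | dosing = single dose | incubation = dye 90 min, compound 20 min, room temperature | detection = kinetic FluxOR fluorescence, 10 s baseline plus 110 s post-stimulus | evaluation = ratio B score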
KCNQ1 inh = inhibitors of human KCNQ1 channel, primary screen, cell-based, thallium flux, high-throughput | B-score at 10 µM | 1.3% of 310,000 active | CHO-K1 KCNQ1, FluxOR thallium flux fluorescence; stronger effect = higher value | Potassium voltage-gated channel subfamily KQT member 1 (Homo sapiens), P51787 | AID 2642, 2010;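 active = compounds whose thallium flux B-score, printed positive for inhibition, exceeds three library SD while starting fluorescence stays within three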;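 also: channel opened by potassium depolarization with thallium stimulus after 20 min compound exposure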
KCNK9 block conf = KCNK9 potassium channel inhibitors, confirmation, HEK293 cells, thallium flux, duplicate; inhibition, % at 10 µM; shares compounds with KCNK9 block; AID 492992, 2010; FluxOR thallium flux fluorescence; 43% of 4,900 active;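 active = thallium signal inhibited by more than 5 SD of the compound-free buffer control wells, on both duplicate plates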
Kir21 sel = mouse Kir2.1 channel inhibition, confirmation, selectivity assay for KCNK9 modulator project, cell-based, HEK293, thallium flux | 4% of 4,900 active | Kir2.1 cells, FluxOR thallium flux fluorescence | shares compounds with KCNK9 block | inhibition, % at 10 µM | AID 492993, 2010;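 active = thallium signal drop more than 5 SD beyond the mean of the no-compound control wells, seen in both duplicate plates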;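 also: signal is fluorescence rise after thallium addition divided by baseline fluorescence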
HEK293 Tl ctr = thallium flux in non-induced HEK293 cells, confirmation, counter-screen for KCNK9 inhibitor project, cell-based, second counter screen, non-induced KCNK9-HEK293; 40% of 4,900 active; inhibition, % at 10 µM; AID 492997, 2010; FluxOR thallium flux; shares compounds with KCNK9 block;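 active = thallium signal drop beyond 5 SD of the untreated control mean, on both duplicate plates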
Of the large screens only hits and unclear results are named; the others gave an inactive call (follow-up assays come after a bar, where shown). Shown are actives, neighbours in structure and some others; about 3.8% of the full set was active somewhere.

O=C1CC(=C(c2ccccc2)c2ccccc2)C(=O)N1CCN1CCN(c2cccc(Cl)c2)CC1	none | KCNK9 block conf inactive | Kir21 sel inactive | HEK293 Tl ctr inactive
Cc1ccc(S(=O)(=O)NC(=O)c2ccc(-c3ccc(C)c4ccccc34)o2)cc1	none | KCNK9 block conf inactive | Kir21 sel inactive | HEK293 Tl ctr inactive
COc1ccccc1CC(=O)c1ccc(OCc2ccccc2)cc1	none | KCNK9 block conf inactive | Kir21 sel inactive | HEK293 Tl ctr inactive
S=C(NCc1ccccc1)Nc1ccc(Cl)cc1	none
COc1ccccc1NC(=O)c1ccc(-c2ccc(Br)cc2)o1	KCNK9 block -11 | KCNK9 block conf 33% | Kir21 sel inactive | HEK293 Tl ctr 30%
Cc1cc[n+](-c2[nH]c(=O)sc2/C=N/NC([S-])=Nc2ccccc2)cc1C	none
COc1cccc(C(=O)NC(=S)Nc2ccc3c4c(cccc24)CC3)c1	none | KCNK9 block conf inactive | Kir21 sel inactive | HEK293 Tl ctr inactive
Cc1ccc(S(=O)(=O)NCCC(=O)OCc2ccc([N+](=O)[O-])cc2)cc1C	none
CCOc1ccc(OCCOCCOc2ccccc2Cl)cc1	none | KCNK9 block conf inactive | Kir21 sel inactive | HEK293 Tl ctr inactive
CC(=O)N1CC(c2ccccc2)C(c2ccc(Cl)cc2)=N1 (configuration not stated)	KCNK9 block -9 | KCNK9 block conf inactive | Kir21 sel inactive | HEK293 Tl ctr inactive
COc1ccc([C@H]2CC(=O)C=C(c3ccc4ncccc4c3)C2)cc1OC	none (no result: hERG rescue, Kir21 block, KCNK9 block, KCNQ1 pot, KCNQ1 inh)
CC1(C)S[C@@H]2[C@H](NC(=O)[C@H](N)c3ccccc3)C(=O)N2[C@H]1C(=O)OC1OC(=O)c2ccccc21 (some centres not stated)	none (no result: hERG rescue, Kir21 block, KCNK9 block, KCNQ1 pot, KCNQ1 inh)
Cc1cc(Oc2nc3c(C)cccn3c(=O)c2/C=C(\C#N)S(=O)(=O)c2ccc(Cl)cc2)ccc1Cl	none
CC(=O)N1CCc2cc(S(=O)(=O)C(C)CC(=O)Nc3ccc(OC(F)(F)F)cc3)ccc21 (configuration not stated)	none
O=C(CSc1nc2ccccc2c(=O)n1-c1ccccc1)N1CCc2ccccc21	none
Cc1cc(C)nc(NCCCc2ccccc2)n1	none
OC1c2cc(Cl)ccc2-c2c(Cl)cc(Cl)cc21 (configuration not stated)	none (no result: hERG rescue, Kir21 block, KCNK9 block, KCNQ1 pot, KCNQ1 inh)
CC(=O)Nc1ccc2c(c1)Cc1ccc(Cl)cc1-2	none (no result: hERG rescue, Kir21 block, KCNK9 block, KCNQ1 pot, KCNQ1 inh)
CCCCN(CCCC)c1ccc(C(=O)c2ccccc2C(=O)O)c(O)c1	KCNQ1 pot 18 | KCNK9 block conf inactive | Kir21 sel inactive | HEK293 Tl ctr inactive
COc1ccc(-c2cc(C)no2)cc1S(=O)(=O)N1CCCN(Cc2ccccc2Cl)C1	KCNK9 block -16 | KCNK9 block conf 32% | Kir21 sel inactive | HEK293 Tl ctr 32%
COc1ccc(CCNC(=O)c2ccc(Cl)c(S(=O)(=O)N(C)c3ccccc3)c2)cc1	none | KCNK9 block conf inactive | Kir21 sel inactive | HEK293 Tl ctr inactive
CCOC(=O)/C(=N/Nc1ccccc1OC)N1CCCc2ccccc21	none | KCNK9 block conf inactive | Kir21 sel inactive | HEK293 Tl ctr inactive
CCSCC1COC(c2cccn2Cc2ccc(C)cc2)=N1 (configuration not stated)	none | KCNK9 block conf inactive | Kir21 sel inactive | HEK293 Tl ctr 26%
CCN(CC)C(=O)Cn1cc(C(=O)C(=O)N2CCN(C)CC2)c2ccccc21	none
Cn1cc(/C=N/n2cnc3scc(-c4ccccc4)c3c2=O)c2ccccc21	none | KCNK9 block conf inactive | Kir21 sel inactive | HEK293 Tl ctr inactive
COc1ccc(C2CC(=O)C=C(NC3CCCC3)C2)cc1 (configuration not stated)	none
COc1ccc(NC2c3ccccc3C(=O)N2Cc2ccc3c(c2)OCO3)cc1 (configuration not stated)	none
O=c1c(C/C=C/c2ccccc2)c(O)ccn1CCc1c[nH]c2ccccc12	none | KCNK9 block conf inactive | Kir21 sel inactive | HEK293 Tl ctr inactive
c1ccc2c(c1)ncn2-c1ncnc2sc3c(c12)CCCC3	none
Cc1ccc(COc2cccc3c2CCN(Cc2ccc(F)cc2)C3=O)cc1	KCNK9 block -10 | KCNK9 block conf 74% | Kir21 sel inactive | HEK293 Tl ctr 41%
CCCCn1c(N)c(N(Cc2ccccc2OC)C(=O)C(C)C)c(=O)[nH]c1=O	none
COc1ccccc1N1CCN(/N=C/C=C/c2ccccc2[N+](=O)[O-])CC1	none | KCNK9 block conf inactive | Kir21 sel inactive | HEK293 Tl ctr inactive
CCC(=O)N1c2ccccc2[C@@H](N(C(C)=O)c2ccccc2)C[C@H]1C	none
CC1Nc2ncnc(N3CCc4ccccc4C3)c2N(Cc2ccc(Cl)cc2)C1=O (configuration not stated)	KCNK9 block -11 | KCNK9 block conf 34% | Kir21 sel inactive | HEK293 Tl ctr 30%
COc1cccc(Oc2ccc(C(F)(F)F)cc2N)c1	KCNK9 block -8.4 | KCNK9 block conf 54% | Kir21 sel inactive | HEK293 Tl ctr 32%
COc1ccc(S(=O)(=O)N2CCCCCC2)cc1	none
CC1=NN(c2ccccc2)C(=O)/C1=C/c1ccc(-c2ccc(C)c(C(=O)O)c2)o1	hERG rescue 16 | KCNK9 block conf inactive | Kir21 sel inactive | HEK293 Tl ctr inactive
